Measurements: ChEMBL document CHEMBL2429734, “Expedient Synthesis of SMAMPs via Click Chemistry” (ACS Med Chem Lett, 2013)

Legend:
[1] = Hemolytic activity in human RBC assessed as release of hamoglobin after 1 hr; format: ADME, cell-based, Erythrocyte; conditions: for HC50 at 1 h: human red blood cells
In short: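 Lysis of human erythrocytes measured. HC50 was taken as the lowest concentration causing 50% lysis of the red blood cells.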

[2] = test system: Klebsiella pneumoniae; experiment: Antibacterial activity against Klebsiella pneumoniae ATCC 13883 assessed as growth inhibition after 18 hrs by broth microdilution method in absence of 40% mouse serum; format: functional; conditions: ATCC 13883, 18 h
In short: (§1)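 MIC determined by Hancock's method for cationic antimicrobial peptides, a slight modification of the CLSI microbroth dilution method, run in medium without mouse serum. Strains were S. aureus ATCC 27660, E. coli ATCC 25922, E. faecalis ATCC 29212, P. aeruginosa ATCC 10145 and K. pneumoniae ATCC 13883.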

[3] = test system: Pseudomonas aeruginosa; experiment: Antibacterial activity against Pseudomonas aeruginosa ATCC 10145 assessed as growth inhibition after 18 hrs by broth microdilution method in absence of 40% mouse serum; format: functional; conditions: ATCC 10145, 18 h; in short: as §1
[4] = test system: Enterococcus faecalis; experiment: Antibacterial activity against Enterococcus faecalis ATCC 29212 assessed as growth inhibition after 18 hrs by broth microdilution method in absence of 40% mouse serum; format: functional; conditions: ATCC 29212, 18 h; in short: as §1
[5] = test system: Escherichia coli; experiment: Antibacterial activity against Escherichia coli ATCC 25922 assessed as growth inhibition incubated for 30 mins prior to inoculation measured after 18 hrs by broth microdilution method in presence of 40% mouse serum; format: functional
In short: (§2)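 Hancock-modified CLSI microbroth dilution MIC run in the presence of 40% mouse serum against S. aureus ATCC 27660 or E. coli ATCC 25922. 40% was the highest serum level used because bacterial growth was impaired at higher percentages.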

[6] = test system: Escherichia coli; experiment: Antibacterial activity against Escherichia coli ATCC 25922 assessed as growth inhibition after 18 hrs by broth microdilution method in absence of 40% mouse serum; format: functional; conditions: ATCC 25922, 18 h; in short: as §1
[7] = test system: Staphylococcus aureus; experiment: Antibacterial activity against Staphylococcus aureus ATCC 27660 assessed as growth inhibition incubated for 30 mins prior to inoculation measured after 18 hrs by broth microdilution method in presence of 40% mouse serum; format: functional; in short: as §2
[8] = test system: Staphylococcus aureus; experiment: Antibacterial activity against Staphylococcus aureus ATCC 27660 assessed as growth inhibition after 18 hrs by broth microdilution method in absence of 40% mouse serum; format: functional; conditions: ATCC 27660, 18 h; in short: as §1
[9] = Ratio of compound HC50 to pexiganan HC50 for human RBC; format: ADME, cell-based; conditions: erythrocyte
[10] = Selectivity ratio of HC50 for human RBC to MIC for Escherichia coli ATCC 25922; format: functional
[11] = Selectivity ratio of HC50 for human RBC to MIC for Staphylococcus aureus ATCC 27660; format: functional

| MIC [2] [µg/mL] | MIC [3] [µg/mL] | MIC [4] [µg/mL] | MIC [5] [µg/mL] | MIC [6] [µg/mL] | MIC [7] [µg/mL] | MIC [8] [µg/mL] | Ratio [9] | Molecule | HC50 at 1 h [1] [µg/mL] | HC50 ([1]; erythrocyte, 1 h) [µg/mL] | Selectivity ratio [10] | Selectivity ratio [11] |
| --- | --- | --- | --- | --- | --- | --- | --- | --- | --- | --- | --- | --- |
| 50 | > 50 | 25 | 6.25 | > 50 | 0.39 | 12.5 | – | NCCCOc1cc(OCCCN)cc(-n2cc(-c3ccc4ccc(-c5cn(-c6cc(OCCCN)cc(OCCCN)c6)nn5)cc4c3)nn2)c1.O=C(O)C(F)(F)F.O=C(O)C(F)(F)F.O=C(O)C(F)(F)F.O=C(O)C(F)(F)F | 693 | – | – | – |
| – | – | – | – | – | – | – | – | PEXIGANAN ACETATE | – | 120 | – | – |
| > 50 | 12.5 | 50 | 25 | 25 | 0.19 | 12.5 | – | NCCCOc1cc(-n2cc(-c3ccc4ccc(-c5cn(-c6cc(OCCCN)c(OCCCN)c(OCCCN)c6)nn5)cc4c3)nn2)cc(OCCCN)c1OCCCN.O=C(O)C(F)(F)F.O=C(O)C(F)(F)F.O=C(O)C(F)(F)F.O=C(O)C(F)(F)F.O=C(O)C(F)(F)F.O=C(O)C(F)(F)F | 828 | – | – | – |
| > 50 | 25 | 25 | 25 | 25 | 12.5 | 50 | – | NCCCOc1cccc(-n2cc(-c3cccc(-c4cn(-c5cccc(OCCCN)c5)nn4)c3)nn2)c1.O=C(O)C(F)(F)F.O=C(O)C(F)(F)F | – | – | – | – |
| > 50 | 50 | 25 | 25 | 50 | 0.39 | 12.5 | – | NCCCOc1ccc(-n2cc(-c3ccc4ccc(-c5cn(-c6cc(OCCCN)c(OCCCN)c(OCCCN)c6)nn5)cc4c3)nn2)cc1OCCCN.O=C(O)C(F)(F)F.O=C(O)C(F)(F)F.O=C(O)C(F)(F)F.O=C(O)C(F)(F)F.O=C(O)C(F)(F)F | 94 | – | – | – |
| – | – | – | 12.5 | – | 3.13 | – | – | NCCCOc1cc(C#Cc2ccc3ccc(C#Cc4cc(OCCCN)cc(OCCCN)c4)cc3c2)cc(OCCCN)c1.O=C(O)C(F)(F)F.O=C(O)C(F)(F)F.O=C(O)C(F)(F)F.O=C(O)C(F)(F)F | 3.4 | – | – | – |
| > 50 | 50 | – | 6.25 | > 50 | 0.39 | 12.5 | 10 | NCCCOc1ccc(-n2cc(-c3cccc(-c4cn(-c5ccc(OCCCN)c(OCCCN)c5)nn4)c3)nn2)cc1OCCCN.O=C(O)C(F)(F)F.O=C(O)C(F)(F)F.O=C(O)C(F)(F)F.O=C(O)C(F)(F)F | > 1000 | – | > 160 | > 2500 |
| – | – | – | 25 | – | 1.56 | – | – | NCCCOc1cc(OCCCN)cc(-c2ccc3ccc(-c4cc(OCCCN)cc(OCCCN)c4)cc3c2)c1.O=C(O)C(F)(F)F.O=C(O)C(F)(F)F.O=C(O)C(F)(F)F.O=C(O)C(F)(F)F | 194 | – | – | – |
| > 50 | > 50 | 50 | > 50 | > 50 | 12.5 | > 50 | – | NCCCOc1cccc(-n2cc(-c3ccc4ccc(-c5cn(-c6cccc(OCCCN)c6)nn5)cc4c3)nn2)c1.O=C(O)C(F)(F)F.O=C(O)C(F)(F)F | – | – | – | – |
| > 50 | 25 | 50 | 12.5 | > 50 | 0.39 | 25 | – | NCCCOc1cc(OCCCN)cc(-n2cc(-c3ccc4c(ccc5cc(-c6cn(-c7cc(OCCCN)cc(OCCCN)c7)nn6)ccc54)c3)nn2)c1.O=C(O)C(F)(F)F.O=C(O)C(F)(F)F.O=C(O)C(F)(F)F.O=C(O)C(F)(F)F | 109 | – | – | – |
| 50 | 50 | 25 | 3.13 | > 50 | 0.19 | 25 | – | NCCCOc1ccc(-n2cc(-c3ccc4ccc(-c5cn(-c6ccc(OCCCN)c(OCCCN)c6)nn5)cc4c3)nn2)cc1OCCCN.O=C(O)C(F)(F)F.O=C(O)C(F)(F)F.O=C(O)C(F)(F)F.O=C(O)C(F)(F)F | 81 | – | – | – |
